Assay outcomes from PubChem BioAssay.
APP 5'UTR act – activates APP 5'UTR luciferase reporter; SH-SY5Y APP 5'UTR luciferase reporter, luminescence; zero percent = DMSO vehicle wells; activation, % at 2 µM; 190,000 tested, 1% active;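 active means activation above a set limit, based on mean plus 3 SD of controls, cut at about 140% in these data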
STAT1 act – increases IFN-gamma driven STAT1 reporter signal | NIH 3T3 STAT1-luciferase reporter, luminescence; 100% = IFN-gamma alone, no compound | activation (% of control), % at 5.5 µM | 200,000 tested, 2.6% active;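 active means activation above the screen-wide mean activation plus 3 SD, cut at about 130% in these data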;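 further: raw ratio to IFN-gamma control signal so 100% means no change and 0% no light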
NF-kB expr up – compounds increasing NF-kB expression in human neuronal cells. NF-kB reporter expression; active compounds read high. fold change at 12.5 µM. 190,000 tested, 1.6% active. AID 1239; in the data active means fold change above about 3.3
STAT1 blocker – reduces IFN-gamma driven STAT1 reporter signal. NIH 3T3 STAT1-luciferase reporter, luminescence. inhibition, % at 5.5 µM. 200,000 tested, 0.35% active. AID 920;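 active means inhibition above a set limit, the mean inhibition across all tested compounds plus 3 SD, cut at about 34% in these data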;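 further: 0% = IFN-gamma with DMSO and 100% = IFN-gamma with 300 µM nifuroxazide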
STAT3 inh-1 – reduces IL-6 driven STAT3 reporter signal; 190,000 tested, 0.89% active; U3A cells, IL-6 STAT3-luciferase reporter, luminescence; host cell line lacks STAT1; inhibition, % at 5.5 µM;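 active means inhibition above the mean inhibition across all screened compounds plus 3 SD, cut at about 44% in these data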;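 further: 0% = DMSO only wells and 100% = 100 µM nifuroxazide control wells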
STAT3 activator – STAT3 signaling activation; U3A cells, IL-6 STAT3-luciferase reporter, luminescence; 100% = signal with IL-6 EC80 alone; activation (% of control), % at 5.6 µM; 190,000 tested, 0.91% active; AID 871;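 active means activation above the screen-wide mean of compound activation plus 3 SD, cut at about 130% in these data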;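 further: 0% = background luminescence of wells with medium and substrate only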
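Assay system – human STAT1-deficient U3A cells with stable STAT3-luciferase reporter · Also added – IL-6 (33 ng/mL) · Schedule – compound 1 h, then IL-6 6 h at 37 °C · Technique – reporter luminescence signal · Evaluation – % activation versus median of IL-6-stimulated wells · Benchmarks – IL-6-only wells as 100% reference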
STAT3 inh-2 – confirmation of STAT3 signaling inhibitors; shares compounds with STAT3 inh-1; U3A cells, IL-6 STAT3 luciferase reporter, luminescence; cell line lacks STAT1; inhibition, % at 5.7 µM; 1,200 tested, 45% active; AID 1265;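 active means inhibition above the hit cutoff computed for the primary STAT3 screen, cut at about 44% in these data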;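 further: 0% = IL-6 plus DMSO and 100% = IL-6 plus nifuroxazide control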
NFkB inh STAT3ct – counter-screen for STAT3 inhibitors: NF-kappaB inhibition; shares compounds with STAT3 inh-1; HEK293T NF-kB luciferase reporter, TNF-alpha induced; inhibition, % at 5.7 µM; 1,200 tested, 36% active; AID 1308;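 active means inhibition above the mean of solvent-only control wells plus 3 SD, cutoff set per campaign, cut at about 13% in these data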;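 further: 0% = TNF-alpha with DMSO and 100% = TNF-alpha with MG high control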
STAT1 inh 2 – inhibits STAT1, counter-screen to STAT3 inhibitors. NIH 3T3 STAT1-luciferase reporter, IFN-gamma induced, luminescence. AID 1317. 1,200 tested, 27% active. shares compounds with STAT3 inh-1. inhibition, % at 5.7 µM;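 active means inhibition above the mean plus 3 SD of solvent-only control wells, limit set per screening run, cut at about 16% in these data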;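 further: 0% = DMSO with IFN-gamma and 100% = nifuroxazide control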
* marks the source's active call; other numbers are inactive results; nt = no result given. A selection: hits, their analogues and other compounds. The true share with any hit is near 5.1%.

SMILES	APP 5'UTR act	STAT1 act	NF-kB expr up	STAT1 blocker	STAT3 inh-1	STAT3 activator	STAT3 inh-2	NFkB inh STAT3ct	STAT1 inh 2
CCn1c(C)nc2cc(C(=O)NNC(=S)Nc3ccc(OC)cc3)ccc21	-2	111	1.3	-13	28	78	nt	nt	nt
COCCn1nnnc1C(c1cc2cc(C)ccc2[nH]c1=O)N1CCCCCC1 (stereo unspecified)	8	100	1.1	0	-6	112	nt	nt	nt
Cc1nn(C)c(C)c1CN(Cc1nc(CCC(C)C)no1)C(C)C	-16	69	1	32	76*	37	78*	27*	20*
CCOC(=O)N1CCN(S(=O)(=O)c2cc([N+](=O)[O-])c(C)cc2C)CC1	10	96	0.87	3	3	101	nt	nt	nt
O=C(NCc1ccc(F)cc1)C1CCC(=O)N1C1CCCCC1 (stereo unspecified)	5	100	1.2	0	45*	68	8	-7	-7
Cc1nc(NC(=O)COC(=O)CCc2nc3ccccc3s2)c(Cl)cc1Cl	11	101	1.1	-1	-7	104	nt	nt	nt
Brc1ccccc1-c1nnc(CSc2nnnn2-c2ccccc2)o1	10	104	1.1	-5	-1	107	nt	nt	nt
CSc1ccc(CN2CCN(C(=O)c3ccc([N+](=O)[O-])cc3)CC2)cc1	11	98	nt	3	55*	56	59*	13	-3
CCNc1ccc(C(=O)OCC(=O)N(Cc2ccccc2)C(C)(C)C)cc1[N+](=O)[O-]	8	98	0.9	2	-7	102	nt	nt	nt
CCC(O)CNC(=O)CCc1nnc(C2(c3ccc(Cl)cc3)CCC2)o1 (stereo unspecified)	5	104	1.3	-6	-2	106	nt	nt	nt
Oc1ccc(-c2nc3ccc4ccccc4c3c3c2CCC3)cc1O	-1	111	2	-12	2	97	nt	nt	nt
O=C(CSc1nc2ccccc2c(=O)[nH]1)c1ccc(O)c(O)c1	-7	97	1.1	4	8	99	nt	nt	nt
O=C(Nc1ccc(Oc2ccccc2)cc1)c1cnc2n(c1=O)CCS2	4	87	1.2	14	78*	40	73*	11	14
Cn1c(=O)oc2cc(S(=O)(=O)N3CCCC(C(=O)N4CC=C(c5ccccc5)CC4)C3)ccc21 (stereo unspecified)	-10	79	0.55	23	56*	58	44*	6	12
COc1ccc(-n2cc(-c3ccc(C)cc3)[n+]3c2SCC3)cc1	2	80	0.37	22	69*	43	75*	7	23*
Cc1ccc(-c2nc3cc(C)ccc3o2)cc1	175*	71	1.6	32	84*	34	38	40*	3
c1cnc(N2CCN(c3cnccn3)CC2)nc1	-14	100	1.1	-2	20	89	nt	nt	nt
CC1CC(C)(C)Nc2ccc(OC(=O)c3ccco3)cc21 (stereo unspecified)	-30	82	2.2	20	62*	53	31	25*	11
COCCCNc1nc2c(-c3ccc(Cl)cc3)nnn2c2ccccc12	4	99	1.1	1	-9	108	nt	nt	nt
CO/N=C(/CNC(=O)c1ccc(Cl)cc1Cl)c1ccc(Cl)cc1	6	94	1	7	11	97	nt	nt	nt
CCN(CC)CCOC(=O)/C=C/c1ccccc1OC	10	100	0.92	0	7	101	nt	nt	nt
Cc1nc(-c2ccc(NC(=O)c3ccccc3)cc2)cs1	184*	72	7.5*	29	71*	41	23	-23	-126
CCc1c(C)nc2ncnn2c1NCCc1ccccc1	-4	89	0.93	12	42	68	nt	nt	nt
O=[N+]([O-])c1ccccc1NC(=S)N/N=C/c1ccc(O)c(O)c1	150*	148*	nt	-56	68*	44	48*	-9	-47
CC(C)OC(=O)c1sc2nc(-c3ccccc3)ccc2c1N	168*	112	0.79	-13	61*	56	17	-23	-163
SMILES	APP 5'UTR act	STAT1 act	NF-kB expr up	STAT1 blocker	STAT3 inh-1	STAT3 activator	STAT3 inh-2	NFkB inh STAT3ct	STAT1 inh 2
C[n+]1c2n(c3ccccc31)N=C(c1ccc(-c3ccccc3)cc1)CS2	0	72	1.9	29	66*	46	33	3	29*
CCN(CC)c1ccc(/C=N/N2CCN(Cc3ccccc3)CC2)c(O)c1	7	97	1.3	4	9	91	nt	nt	nt
O=C(NC1CCCCCCC1)c1cc(COc2ccc3ncccc3c2)on1	-4	72	0.68	30	79*	37	75*	27*	17*
C=CCN=c1scc(-c2ccc3c(c2)NC(=O)CO3)n1/N=C(\C)c1ccccn1	-52	80	0.75	21	75*	39	74*	18*	22*
COc1ccc(CCNC(=O)C(=O)NCc2ccccn2)cc1	15	95	0.95	6	-1	104	nt	nt	nt
COCCNc1c(-c2ccc(OC)c(OC)c2)nc2ccc(Cl)cn12	2	94	0.87	5	24	83	nt	nt	nt
Cc1cccc(Cn2nc(-n3cccc3)c3c(C)cc(C)nc32)c1	-23	97	1.1	3	2	99	nt	nt	nt
O=S(=O)(/C=C/c1ccccc1)NCc1ccccc1Cl	-13	109	0.88	-10	0	98	nt	nt	nt
COCCCNC(=O)Cn1c(=O)n(CCCCCC(=O)NCc2ccc3c(c2)OCO3)c(=O)c2sccc21	4	109	0.94	-9	13	90	nt	nt	nt
Cc1cccc(-c2cc3c(N=O)c4ccccc4c-3n[nH]2)c1	142*	106	3.8*	-6	50*	62	-6	-19	-26
Cc1ccc2nc(NC(=O)c3cccs3)sc2c1	163*	129*	11*	-30	70*	44	34	-7	-129
Cc1cc(N=NC(=O)c2ccccc2)ccc1O	10	77	1.1	24	55*	56	5	1	4
CN=CC1=C(O)c2ccccc2C1=O	-5	107	1.2	-8	2	103	nt	nt	nt
Cc1nn(-c2ccccc2)c(C)c1/C=C/C(=O)OCC(=O)NC1CCS(=O)(=O)C1 (stereo unspecified)	-5	114	nt	-17	4	101	nt	nt	nt
O=C(Nc1cc(Cl)ccn1)C1CCN(S(=O)(=O)c2cccs2)CC1	4	100	1.2	0	51*	56	43	1	-7
